The nature of series [1]: Retention time of the compound in DMSO at 0.75 mg/ml measured after 29 hrs by RP-HPLC analysis. It counts as physicochemical. Put shortly:
(§1)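 Stability in DMSO at 0.75 mg/ml, monitored by RP-HPLC on a C18 4.6×150 mm column. Gradient 0–100% B (A: 0.1% TFA in water; B: 0.1% TFA in acetonitrile-water 80:20), 1 ml/min, ambient temperature. Sampled at 0 min and after 29 h, detection at 280 or 220 nm.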

The nature of series [2]: Solubility of the compound in RPMI-1640/Sula media by spectrophotometric analysis. It counts as physicochemical. An outline of the steps: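 Solubility measured under assay conditions in RPMI and Sula media with 1 v/v% DMSO. Undissolved compound removed on a PVDF filter. 120 µL filtrate mixed with 80 µL acetonitrile, and concentration measured spectrophotometrically.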

Series [3] is described as follows: Selectivity index, ratio of IC50 for human MONO-MAC-6 cells to MIC for Mycobacterium abscessus ATCC 19977. In kind it is toxicity. As to conditions: read-out: Selectivity Index.
The nature of series [4]: Retention time of the compound in DMSO at 0.75 mg/ml measured at 0 min by RP-HPLC analysis. In kind it is physicochemical. Conditions: 0 h. An outline of the steps: as §1
The nature of series [5]: Retention time of the compound in serum-free RPMI-1640 medium containing 10% DMSO at 0.5 mg/ml after 30 mins by RP-HPLC analysis. Conditions: 0.5 h. It counts as physicochemical. An outline of the steps:
(§2)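 Stability in serum-free RPMI-1640 with 10% DMSO at 0.5 mg/ml, monitored by RP-HPLC on a C18 column. Gradient of 0.1% TFA water/acetonitrile-water, 1 ml/min, ambient temperature. Peaks identified by ESI-MS.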

For a further series, the system named is MONO-MAC-6. Put plainly: Cytostatic activity against human MONO-MAC-6 cells assessed as cell viability after 16 hrs by MTT assay. Conditions: MONO-MAC-6, 16 h. It counts as cell-based. An outline of the steps:
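MonoMac6 cells kept in RPMI-1640 with 10% FCS, 2 mM L-glutamine and gentamycin at 37 °C, 5% CO2. Cells plated 10⁵ per well and treated after 24 h for 16 h in serum-free RPMI (1.0 v/v% DMSO), 5×10⁻² to 10² µM. MTT at 367 µg/mL final for 3.5 h, crystals dissolved in DMSO, OD540 minus OD620. Cytotoxicity % versus untreated control fitted sigmoidally for IC50. Two independent experiments, 4–8 parallels.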

Series [6] deals with Mycobacterium tuberculosis. In words: Antimycobacterial activity against Mycobacterium tuberculosis H37Rv ATCC 27294 after 28 days by serial dilution method. In kind it is functional. As to conditions: for MIC: Mycobacterium tuberculosis, H37Rv ATCC 27294, 672 h. Put shortly: (§3)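 Serial dilution in in-house Sula semisynthetic medium, pH 6.5. Compounds added as DMSO solutions at 10 doses, final 0.05–100 µg/mL. Incubation at 37 °C, 7 days for M. abscessus and 28 days for M. tuberculosis strains. MIC taken as the lowest concentration giving visible growth inhibition, confirmed by CFU on drug-free Löwenstein-Jensen medium after further equal incubation. Repeated at least twice.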

For series [7], the system named is Mycobacteroides abscessus. In words: Antimycobacterial activity against Mycobacterium abscessus ATCC 19977 after 7 days by serial dilution method. As to conditions: for MIC: Mycobacteroides abscessus, ATCC 19977, 168 h. In kind it is functional. Put shortly: as §3
Series [8] in a line: Half life of the compound in serum-free RPMI-1640 medium at 0.75 mg/ml by RP-HPLC analysis. In kind it is ADME.
Series [9] in a line: Retention time of the compound in serum-free RPMI-1640 medium containing 10% DMSO at 0.5 mg/ml after 5 hrs by RP-HPLC analysis. It counts as physicochemical. Put shortly: as §2
Series [10] is described as follows: Selectivity index, ratio of IC50 for human MONO-MAC-6 cells to MIC for Mycobacterium tuberculosis H37Rv ATCC 27294. In kind it is toxicity. Conditions: read-out: Selectivity Index.
Series [11] can be described thus: Drug level in serum-free RPMI-1640 medium treated with [4-bromo-2-[[4-(trifluoromethyl)phenyl]carbamoyl]phenyl] N-(3-chloropropyl)carbamate at 0.75 mg/ml after 6 hrs by RP-HPLC analysis. In kind it is physicochemical.
Series [12] is described as follows: Drug level in serum-free RPMI-1640 medium treated with [4-bromo-2-[[4-(trifluoromethyl)phenyl]carbamoyl]phenyl] 5-chloropyrazine-2-carboxylate at 0.75 mg/ml after 29 hrs by ESI-MS spectra analysis. In kind it is physicochemical.
The subject of series [13] is Mycobacteroides abscessus. In words: Potency index, ratio of ciprofloxacin MIC to compound MIC for Mycobacterium abscessus ATCC 19977. In kind it is functional.
Series [14] relates to Mycobacteroides abscessus. Put plainly: Potency index, ratio of gentamicin MIC to compound MIC for Mycobacterium abscessus ATCC 19977. It counts as functional.

In brackets after ≈: the same amount, converted by molar mass. A value given as a limit tells only on which side of the number the result lay.

One may read the solubility as the concentration that dissolves in the medium under given conditions. A word on the IC50: it is the concentration at which inhibition is half-maximal. What is called MIC is the lowest concentration that inhibits growth of the organism. The low end stands for a more susceptible organism, the high end for a less susceptible organism. One may read the half-life as how long it takes for the measured level to halve. A low value points to fast loss.

On to `O=C(Oc1ccc(Br)cc1C(=O)Nc1ccc(C(F)(F)F)cc1)c1cnc(Cl)cn1`, for which the Retention_time in series [1], in [4], in [5] and in series [9] was 24 min throughout. The same compound displayed a solubility in series [2] of under 100 µM. The selectivity ratio was 0.2 in series [3] and 1.1 in [10]. Also, the IC50 in the series with MONO-MAC-6 is 1.1 µM. In addition, the Activity in series [6] and in series [7] was 0 CFU throughout. Besides, the MIC in series [6] came to 1 µM (≈ 0.501 µg/mL); in series [7], 5 µM (≈ 2.5 µg/mL). For the same compound, in [8], the half-life at 0.75 mg/ml was 3.7 h.

`O=C(Nc1ccc(C(F)(F)F)cc1)c1cc(Br)ccc1O`: the solubility in series [2] is under 100 µM. In addition, the selectivity ratio in [3] turned out to be 0.5; in series [10], 5.4. Further, the Drug metabolism entry in [11] and in series [12] was “metabolite_detected” throughout. For the same compound, the IC50 in the series on MONO-MAC-6 was 7.6 µM. Moreover, the Activity in series [6] stood at 2 CFU; in series [7], 0 CFU. The MIC in [6] is 1.4 µM (≈ 0.504 µg/mL); in series [7] it was 13.9 µM (≈ 5.01 µg/mL).

`O=C(O)c1cnc(Cl)cn1` returned a solubility in series [2] of under 500 µM. The Drug metabolism entry in series [12] is “metabolite_detected”. Further, the MIC in [6] and in series [7] was over 633 µM throughout. This compound registered a Retention_time in series [9] of 12.3 min.

`O=C(NCCCCl)Oc1ccc(Br)cc1C(=O)Nc1ccc(C(F)(F)F)cc1`: the Retention_time in [1], in series [4] and in series [5] was 22.6 min each time. The same compound had a solubility in series [2] of under 50 µM. Moreover, the selectivity ratio in series [3] is 28.5; in [10], 5.7. The IC50 with MONO-MAC-6 was 5.7 µM. The Activity is 8 CFU in series [6] and 0 CFU in [7]. Besides, the MIC in series [6] was 1 µM (≈ 0.48 µg/mL); in series [7], 0.2 µM (≈ 0.0959 µg/mL). In addition, the Ratio in series [13] came out at 15; in [14] it was 53. The compound further registered a half-life at 0.75 mg/ml in [8] of 0.183 h.

The values above are taken from ChEMBL document CHEMBL3612041, “Combating highly resistant emerging pathogen Mycobacterium abscessus and Mycobacterium tuberculosis with novel salicylanilide esters and carbamates” (Eur J Med Chem, 2015).
